Laboratory results taken from ChEMBL document CHEMBL4513216, “Probing the Open Global Health Chemical Diversity Library for Multistage-Active Starting Points for Next-Generation Antimalarials” (ACS Infect Dis, 2020).

Test: Toxicity liver stage against HepG2, at 10uM
Type: cell-based
Set-up: test concentration 10 uM, cell line HepG2-A16-CD81EGFP
Details: human, HepG2-A16-CD81EGFP cells; read-out: INHIBITION
Summary of the method: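 Uninfected HepG2-A16-CD81EGFP cells, 3 × 10^3 per well, 1536-well, plated on prespotted compound at 10 μM final, parasite-free screening media added to match infected plates; puromycin 10 μM positive, DMSO 0.5% negative; run in parallel with 48 h PbLuc assay at 37 °C, 5% CO2; viability by CellTiter-Glo luminescence, normalized to controls.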

CC(C)(C)NC(=O)c1ccc(COCC(F)(F)F)o1
cytotoxicity at 10 µM: -0.585%

O=C(c1cn(CC(=O)N2CCCCC2)c2ccccc12)C1CC1
cytotoxicity at 10 µM: 9.14%

CC(=O)N1CCN(C(=O)Cc2cnc(-c3c(Cl)cccc3Cl)s2)CC1
cytotoxicity at 10 µM: 7.27%

CC(C)NC(=O)c1csc(NC2CC2)n1
cytotoxicity at 10 µM: -2.72%

CN1CCN(C(=O)c2cc3sccc3n2Cc2ccc(Cl)cc2)CC1
cytotoxicity at 10 µM: 1.05%

CC1CC(=O)c2cc(C(=O)N3CCOCC3)c(=O)[nH]c2C1 (stereo unspecified)
cytotoxicity at 10 µM: -3.06%

COc1c[nH]c(C(=O)N2CCN(c3ccc(Cl)cc3)CC2)cc1=O
cytotoxicity at 10 µM: 4.42%

CC(=O)Nc1cnc(-n2ccnc2)nc1
cytotoxicity at 10 µM: -1.25%

O=C(NCCC(O)c1ccoc1)Nc1cccs1 (stereo unspecified)
cytotoxicity at 10 µM: -2.55%

CN(C)C(=O)[C@H]1CC[C@@H]2[C@@H](CCN2C(=O)N(C)C)O1
cytotoxicity at 10 µM: 20.3%

COc1ncccc1CN1CC[C@H]2O[C@H](c3nnc(C)o3)CC[C@H]21
cytotoxicity at 10 µM: 15.1%

CN1C(=O)C2(CCN(C(=O)c3cccnc3)CC2)c2cccc(F)c21
cytotoxicity at 10 µM: -1.06%

CN(C)C(=O)C1OC2(CCN(C(=O)N(C)C)CC2)c2ccccc21 (stereo unspecified)
cytotoxicity at 10 µM: 8.04%

COc1cc(Cl)c(C)cc1-n1nnc(C(=O)O)c1-c1ccncc1
cytotoxicity at 10 µM: 4.74%

O=C(COCC(=O)N1CCCCCC1)NCc1cccc(Br)c1
cytotoxicity at 10 µM: 1.47%

CCOc1cc(C(=O)n2cc(C)cn2)cc(OCC)c1OCC
cytotoxicity at 10 µM: 8.29%

c1cnc(CC2COCCN(C3CCCCC3)C2)cn1 (stereo unspecified)
cytotoxicity at 10 µM: 0.514%

C=C(C)Cn1nc(C)c(CN2CCN(C3CCCCC3)C(=O)C2)c1C
cytotoxicity at 10 µM: 4.59%

Cc1nc(-c2c(C)noc2C)cc(C2CCN(CC(=O)N(C)C)CC2)n1
cytotoxicity at 10 µM: 5.84%

O=C(c1cncs1)N1CCOCC(Cc2ccccn2)C1 (stereo unspecified)
cytotoxicity at 10 µM: 0.105%

CCN(Cc1ccncc1)CC1(C)Cc2c(N)nc(N)nc2O1 (stereo unspecified)
cytotoxicity at 10 µM: 2.15%

COC(=O)c1ncccc1N1CCN(C(=O)CN2CCOCC2)CC1
cytotoxicity at 10 µM: 16.7%

O=C(C(c1ccccc1)S(=O)(=O)c1ccccn1)N1CCCC1 (stereo unspecified)
cytotoxicity at 10 µM: 7.27%

CC(C(=O)NC1CCCC1)S(=O)(=O)Cc1noc(C(C)(C)C)n1 (stereo unspecified)
cytotoxicity at 10 µM: -9.41%

COc1ccncc1NC(=O)C1(c2ccccc2)CC1
cytotoxicity at 10 µM: 2.72%

COc1nc(N2CCNCC2)ncc1Br
cytotoxicity at 10 µM: 5.2%

Cc1cc(C(=O)N(C)CCN(C)C(=O)OC(C)(C)C)oc1C
cytotoxicity at 10 µM: 3.51%

CCc1noc(CSc2n[nH]c(-c3ccccn3)n2)n1
cytotoxicity at 10 µM: 5.49%

Cc1ccc(CC(NC(=O)CN(C)C2CC2)c2ccccn2)cc1 (stereo unspecified)
cytotoxicity at 10 µM: 5.33%

O=S(=O)(Cc1nc(C2CC2)no1)c1cc(F)ccc1F
cytotoxicity at 10 µM: 7.81%

CCS(=O)(=O)CCN1CCN(C2CCC(C(C)C)CC2)CC1 (stereo unspecified)
cytotoxicity at 10 µM: 7.76%

O=C1CC2(CCSC2)C(=O)N1Cc1coc(-c2ccccc2)n1 (stereo unspecified)
cytotoxicity at 10 µM: 5.57%

NC(=O)c1ccc(NC(=O)c2ccncc2Cl)cn1
cytotoxicity at 10 µM: 8.29%

Cc1noc(C)c1CNC(=O)Nc1ccc(N2CCOC2=O)cc1
cytotoxicity at 10 µM: -2.93%

CC(C)Cn1ncc(C(=O)O)c1C1CC1
cytotoxicity at 10 µM: -14%

CCc1ccc(C(COC)NC(=O)c2ccc(F)c(NC(C)=O)c2)o1 (stereo unspecified)
cytotoxicity at 10 µM: -11.1%

COc1ccccc1CC1CCN(C(=O)CCc2ccccn2)CC1
cytotoxicity at 10 µM: -3.2%

CCOC(=O)c1nnc2ccccc2c1N1CCN(C(C)C)CC1
cytotoxicity at 10 µM: -1.54%

Cn1cc(C2CCCN2C(=O)Cc2coc(-c3ccccc3)n2)cn1 (stereo unspecified)
cytotoxicity at 10 µM: 4.14%

CC(=O)N(Cc1ncc(C)o1)C1CCN(Cc2cnc(C)s2)C1 (stereo unspecified)
cytotoxicity at 10 µM: 5.42%

COc1cc(CN(C)C(=O)NC2CC2)ccc1SC
cytotoxicity at 10 µM: -8.01%

COc1cc(CN(C)C(=O)NCC(=O)NC(C)C)ccc1SC
cytotoxicity at 10 µM: -15.5%

Clc1cnccc1N1CCCC2(CCCOC2)C1 (stereo unspecified)
cytotoxicity at 10 µM: -2.35%

Cc1ccc(CNC(=O)NC(C)CN2CCOCC2)s1 (stereo unspecified)
cytotoxicity at 10 µM: -14.1%

Cc1cnn(CC2CCCN2C(=O)Cc2c(C)noc2Cl)c1 (stereo unspecified)
cytotoxicity at 10 µM: 0.471%

CCC(C)NC(=O)NCCC(=O)N1CCN(c2ccccn2)CC1 (stereo unspecified)
cytotoxicity at 10 µM: 4.22%

CCN(Cc1ccoc1)C(=O)c1cc(S(N)(=O)=O)c(C)o1
cytotoxicity at 10 µM: -2.98%

O=C(NCCNc1ccccn1)NCC1CCS(=O)(=O)C1 (stereo unspecified)
cytotoxicity at 10 µM: 1.48%

COCCN(C)S(=O)(=O)c1cc(C)cc(F)c1
cytotoxicity at 10 µM: 3.49%

Cc1cc(C(C)NC(=O)CCn2nnc3ccccc3c2=O)c(C)o1 (stereo unspecified)
cytotoxicity at 10 µM: 3.81%

COCCC1(CNC(=O)NCC2CCCS2)CCCC1 (stereo unspecified)
cytotoxicity at 10 µM: 0.96%

O=C(Nc1cccnc1)NC(CCCO)c1ccccc1 (stereo unspecified)
cytotoxicity at 10 µM: -4.4%

O=C1CCCc2[nH]c(=O)c(C(=O)N3CCc4ccccc4C3)cc21
cytotoxicity at 10 µM: 14.6%

O=c1cc(CNCc2ccc3c(c2)OCO3)nc2ccccn12
cytotoxicity at 10 µM: -6.17%

Cc1cccc(NS(=O)(=O)c2cc(C(=O)O)oc2C)c1
cytotoxicity at 10 µM: -9.15%

Cc1ccc(S(=O)(=O)NCCNC(=O)c2ccoc2)cc1F
cytotoxicity at 10 µM: -5.69%

CCOC(=O)c1c(NC(=O)CN2CCN(C(C)=O)CC2)sc2c1CCC2
cytotoxicity at 10 µM: -5.33%

CO[C@H]1CC[C@H]2[C@H]1OCCN2C(=O)CCOc1ccccc1
cytotoxicity at 10 µM: -95%

CS(=O)(=O)NC[C@]12COC[C@H]1CN(C(=O)CC1CCCC1)C2
cytotoxicity at 10 µM: -101%

O=C(c1cscn1)N1CCC[C@]2(C[C@H](OCC3CC3)CO2)C1
cytotoxicity at 10 µM: -2.86%

COc1ccccc1CN1CCC2(CC1)CC(Oc1ccccn1)CO2 (stereo unspecified)
cytotoxicity at 10 µM: -1.96%

COc1ccccc1OC1CN(Cc2ccc(C(=O)O)cc2)C1
cytotoxicity at 10 µM: -8.98%

Cc1cccc(CNC2CC(=O)N(Cc3cccc(F)c3)C2)c1 (stereo unspecified)
cytotoxicity at 10 µM: 1.22%

COc1cccc2c1OCC(NCCCOc1cccnc1)C2 (stereo unspecified)
cytotoxicity at 10 µM: 1.52%

COc1ccc(Cc2nc3c([nH]2)CC(C)(C)CNC3=O)cc1OC
cytotoxicity at 10 µM: -3.04%

COCCN(C)C(C(=O)O)c1ccc(F)c(C)c1 (stereo unspecified)
cytotoxicity at 10 µM: 1.87%

O=C(C1CC12CCC2)N1CCC(n2cc(-c3ccsc3)nn2)CC1 (stereo unspecified)
cytotoxicity at 10 µM: 5.85%

Cc1nc2c(c(=O)n1C)CCN(C(=O)CCc1ccccc1O)CC2
cytotoxicity at 10 µM: 0.53%

CCn1nc(CC(C)C)cc1C(=O)N1CCCC(C#N)C1 (stereo unspecified)
cytotoxicity at 10 µM: -8.2%

Cc1cc(C)n(CCCN(C)Cc2cn[nH]c2-c2ccc(F)cc2)n1
cytotoxicity at 10 µM: 2.09%

Cc1nc(CN2CCCC23CCN(c2nc4ccccc4s2)CC3)co1
cytotoxicity at 10 µM: -1.99%

CC(C)c1nccn1C(C)C(=O)NC1CCN(S(C)(=O)=O)CC1 (stereo unspecified)
cytotoxicity at 10 µM: -2.86%

COc1cccc2c1OCCCN(Cc1ccc(C(N)=O)c(=O)[nH]1)C2
cytotoxicity at 10 µM: 4.82%

Cc1ccc(-c2nc(CC3CCN(C)CC3)no2)cc1N1CCNC1=O
cytotoxicity at 10 µM: -11.8%

COCC(=O)N1CCC2(CC1)CC(=O)N(Cc1ccc(Cl)cc1)C2
cytotoxicity at 10 µM: 0.96%

CC(C)n1ccnc1C1CCCN(c2ncccc2C(N)=O)C1 (stereo unspecified)
cytotoxicity at 10 µM: -9.53%

N#Cc1cccc(NC2CC(=O)N(Cc3ccccc3Cl)C2)n1 (stereo unspecified)
cytotoxicity at 10 µM: 4.37%

CCOCCC(=O)NCC1CCCO1 (stereo unspecified)
cytotoxicity at 10 µM: 6.56%

Cc1nc[nH]c1CN1CCN(C(=O)C2(C)CC2)[C@H]2CS(=O)(=O)C[C@H]21
cytotoxicity at 10 µM: -4.76%

CC(C)[C@H]1CN(C(=O)CO)C[C@@H]1N(C)C
cytotoxicity at 10 µM: 7.1%

COCCN(C)CCN1CC2(CCN(C3CCNCC3)CC2)OC1=O
cytotoxicity at 10 µM: 1.64%

CCCNS(=O)(=O)c1ccc2[nH]c(=O)cc(C)c2c1
cytotoxicity at 10 µM: -3.37%

O=C(c1cccnc1N1CCN(Cc2ccoc2)CC1)N1CCCCC1
cytotoxicity at 10 µM: -3.68%

CN1Cc2ccccc2CC1C(=O)N1CCN(CCS(C)(=O)=O)CC1 (stereo unspecified)
cytotoxicity at 10 µM: 15.1%

CCc1nc(CN(C)C2CCCN(c3cccnn3)C2)no1 (stereo unspecified)
cytotoxicity at 10 µM: -5.87%

Cc1noc(NC(=O)CCNC(=O)c2ccc(Br)cc2)n1
cytotoxicity at 10 µM: 0.449%

Cc1ccc(F)c(NS(=O)(=O)c2cc3c(c(C(=O)O)c2)OCCO3)c1
cytotoxicity at 10 µM: -5.32%

CCOc1cc(C(=O)N2CCCC(c3noc(C(C)C)n3)C2)ccn1 (stereo unspecified)
cytotoxicity at 10 µM: -6.73%

CCNc1cc2c(nn1)CCN(C(=O)c1c(C)noc1C)C2
cytotoxicity at 10 µM: -5.76%

CC(=O)N(Cc1ncc(C(C)C)o1)C1CCN(Cc2cc(C)no2)C1 (stereo unspecified)
cytotoxicity at 10 µM: -5.89%

CC(=O)c1cccc(NC(=O)Cn2nc(-c3cccs3)oc2=O)c1
cytotoxicity at 10 µM: 4.78%

O=C(CCCOc1ccccc1)N1CCCC(n2cncn2)C1 (stereo unspecified)
cytotoxicity at 10 µM: -8.57%

COc1cccc(-n2nnc(C(=O)N3CCOC(C)C3)c2C)c1 (stereo unspecified)
cytotoxicity at 10 µM: -9.95%

N#Cc1cccnc1N1CCCN(C(=O)CCn2cncn2)CC1
cytotoxicity at 10 µM: 0.111%

CC1CN(C(=O)NCCNc2cnccn2)CCO1 (stereo unspecified)
cytotoxicity at 10 µM: 5.31%

Cc1nc(C)n(C2CCCN(C(=O)CCCOc3ccccc3)C2)n1 (stereo unspecified)
cytotoxicity at 10 µM: -12.7%

COCc1nc(C(=O)NS(=O)(=O)c2ccc(C)cc2C)cs1
cytotoxicity at 10 µM: -4.35%

N#CC1(C(=O)N2CCN(c3nccs3)CC2)CCCCC1
cytotoxicity at 10 µM: -8.24%

CSCc1cccc(C(=O)N2CCN(CC(C)O)CC2)c1 (stereo unspecified)
cytotoxicity at 10 µM: -5.31%

CN(CC(=O)N1CCCN(Cc2cscn2)CC1)c1cnccn1
cytotoxicity at 10 µM: -7.81%

CC(C)(C)Nc1c(C2CCCN(C(=O)C3CC3)C2)nc2ccccn12 (stereo unspecified)
cytotoxicity at 10 µM: 8.07%

Brc1cc(CNCc2nnc3n2CCC3)cs1
cytotoxicity at 10 µM: -6.22%

Fc1cccnc1O[C@@H]1CN(Cc2ccccn2)[C@@H]2CCCO[C@@H]21
cytotoxicity at 10 µM: 1.71%

Cc1ncnc2c1CCN(C(=O)Cc1ccccn1)CC2
cytotoxicity at 10 µM: 8.12%

COc1nn(C)c2c1CCCN(C(=O)c1ccc3ccccc3n1)C2
cytotoxicity at 10 µM: 13.7%

CN1CCC2(CC1)C(=O)N(CC1CC1)c1ccccc12
cytotoxicity at 10 µM: 3.21%

O=C(C1CCOCC1)N1CCO[C@H]2[C@H](OCc3ccncc3)CC[C@@H]21
cytotoxicity at 10 µM: -2.53%

CN(C)C(=O)[C@H]1CC[C@@H]2[C@@H](CCN2Cc2ccccn2)O1
cytotoxicity at 10 µM: 3.21%

O=c1[nH]c2cn(-c3ccccc3)c(=O)n2[nH]1
cytotoxicity at 10 µM: -11.5%

CCc1cc(NC2CCC(N)CC2)n2nc(C)c(C)c2n1 (stereo unspecified)
cytotoxicity at 10 µM: -4.33%

CSc1ncc(C(=O)N2C[C@@H]3CC[C@H]2CN(c2ncccn2)C3)cn1
cytotoxicity at 10 µM: 1.26%
